ChEMBL document CHEMBL1177748, “Homo- and heptanor-sterols and tremulane sesquiterpenes from cultures of Phellinus igniarius” (2010)
Activity calls are given as the source filed them. No cut-off for these calls is given here.

Assays:
Thoracic aorta = test: Vasodilating activity in Langendorff-perfused Sprague-Dawley rat thoracic aorta assessed as relaxation of phenylephrine-induced vasoconstriction at 10 uM relative to untreated control; format: functional; set-up: scale not given: the % may be the effect or the level left
Method in brief: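 Thoracic aortic rings were taken from Langendorff-perfused Sprague-Dawley rats weighing 200 ± 20 g. Rings were precontracted with phenylephrine, and isotonic tension was recorded. Compounds were tested at 10^-5 M. The relaxing rate was expressed as a percentage relative to the blank control.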

Rattus norvegicus = species on record: Rattus norvegicus; test: Inhibition of platelet-activating factor-induced beta-glucuronidase release in rat PMNC at 10 uM; format: functional
Liver microsomes = test: Antioxidant activity against Fe2+-cystine induced lipid peroxidation in rat liver microsomes at 10 uM; format: functional; conditions: Microsome
PC-12 = test: Neuroprotective activity against glutamate-induced neurotoxicity in rat PC12 cells at 10 uM; format: functional, cell-based
[1] = system: Human immunodeficiency virus 1; test: Antiviral activity against HIV1 assessed as inhibition of viral replication at 10 uM; format: functional, organism-based
[2] = target: T1, Tyrosine-protein phosphatase non-receptor type 1 (Homo sapiens) (UniProt P18031); test: Inhibition of PTB1B at 10 uM
T1 sequence (whole entry): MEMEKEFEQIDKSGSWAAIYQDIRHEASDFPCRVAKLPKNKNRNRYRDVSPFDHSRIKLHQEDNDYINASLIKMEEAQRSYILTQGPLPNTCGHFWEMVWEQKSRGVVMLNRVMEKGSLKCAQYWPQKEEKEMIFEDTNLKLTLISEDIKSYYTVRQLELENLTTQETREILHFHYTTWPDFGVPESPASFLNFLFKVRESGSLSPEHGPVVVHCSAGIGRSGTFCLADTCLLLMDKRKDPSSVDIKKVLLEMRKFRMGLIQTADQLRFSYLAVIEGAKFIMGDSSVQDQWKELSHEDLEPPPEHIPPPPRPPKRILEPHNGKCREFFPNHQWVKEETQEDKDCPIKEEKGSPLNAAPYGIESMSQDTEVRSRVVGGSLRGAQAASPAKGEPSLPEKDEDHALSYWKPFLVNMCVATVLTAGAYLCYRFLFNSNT

For COc1ccc(CCN(C)CCCC(C#N)(c2ccc(OC)c(OC)c2)C(C)C)cc1OC (stereo not given) [VERAPAMIL], the Activity (Thoracic aorta) was 83.3%.

C[C@H]1CC[C@H](CO)[C@H](CO)C2=C[C@@](C)(CO)C[C@H]21 was tested, and the inhibition (Rattus norvegicus) was “inactive”, the inhibition (Liver microsomes) was “inactive” and the Activity (Thoracic aorta) was 45.4%. The inhibition (PC-12) was “inactive”, the inhibition [1] was “inactive” and the inhibition [2] was “inactive”.

With C[C@H]1CCC2=C(COC2=O)[C@@]2(O)CC(C)(C)C[C@@H]12 the inhibition (Rattus norvegicus) was “inactive”, the inhibition (Liver microsomes) was “inactive” and the Activity (Thoracic aorta) was 46.6%. For the same compound, the inhibition (PC-12) was “inactive”, the inhibition [1] was “inactive” and the inhibition [2] was “inactive”.

In the case of CC1(C)OCC2=CC[C@H]3C(C)(C)[C@@H](O)CC[C@]3(C)[C@H]2CO1, the inhibition (Rattus norvegicus) is reported as “inactive”, the inhibition (Liver microsomes) is reported as “inactive” and the Activity (Thoracic aorta) is reported as 32.1%. The inhibition (PC-12) was “inactive”, the inhibition [1] was “inactive” and the inhibition [2] was “inactive”.

For C[C@H]1CC[C@H](CO)[C@H](CO)C2=C[C@](C)(CO)C[C@H]21, the inhibition (Rattus norvegicus) was “inactive”, the inhibition (Liver microsomes) was “inactive” and the Activity (Thoracic aorta) was 35.7%. The inhibition (PC-12) was “inactive”, the inhibition [1] was “inactive” and the inhibition [2] was “inactive”.
